# How the values were obtained:
# Staphylococcus aureus [1] = experiment: Antimicrobial activity against glycopeptide-intermediate Staphylococcus aureus by broth microdilution technique after 24 hrs; type: functional
# In short: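 CLSI broth microdilution MIC and MBC in duplicate. Mueller-Hinton broth supplemented with Mg 12.5 mg/liter and Ca 25 mg/liter (Ca 50 mg/liter for daptomycin). Inoculum 5 × 10⁵ CFU/ml, 24 h at 35°C, tested up to 32.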
# Staphylococcus aureus [2] = experiment: Antimicrobial activity against heterogeneous glycopeptide-intermediate Staphylococcus aureus by broth microdilution technique after 24 hrs; type: functional
# In short: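 CLSI broth microdilution in Mueller-Hinton broth with Mg 12.5 mg/liter and Ca 25 mg/liter. […] MBC determined as well. hVISA isolates were identified by subpopulation analysis.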
# Staphylococcus aureus [3] = experiment: Antibacterial activity against Staphylococcus aureus Mu3 assessed as bacterial density after 24 hrs by time-kill curve analysis; type: functional
# In short: (§1)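 Time-kill in triplicate in Mueller-Hinton broth supplemented with Mg 12.5 mg/liter and Ca 25 mg/liter. Agent at 0.5×, 1×, 4× and 10× MIC. Starting inocula 5 × 10⁵ (about 6 log₁₀) or 1 × 10⁸ to 1 × 10⁹ CFU/ml. Samples at 0, 1, 4, 8 and 24 h, serially diluted in cold 0.9% NaCl or filtered to remove carryover. Counted by spiral plating on trypticase soy agar; detection limit 2 log₁₀ CFU/ml. Bactericidal = 99.9% kill.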
# Staphylococcus aureus [4] = experiment: Bactericidal killing activity of heterogenous vancomycin-intermediate Staphylococcus aureus by time kill curve analysis; type: functional, organism-based; in short: as §1
# Staphylococcus aureus [5] = experiment: Antibacterial activity against Staphylococcus aureus Mu50 assessed as bacterial density after 8 hrs by time-kill curve analysis; type: functional
# In short: (§2)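 Time-kill in Mueller-Hinton broth with Mg 12.5 mg/liter and Ca 25 mg/liter, run in triplicate. Drug at 0.5×, 1×, 4× and 10× MIC. Starting inocula ~6 log10 CFU/ml (5 × 10⁵ to 10⁶) or 8–9 log10 CFU/ml. Samples taken at 0, 1, 4, 8 and 24 h, diluted in cold 0.9% NaCl (filtered if carryover was possible), then spiral plated. Detection limit 2 log10 CFU/ml. Bactericidal = 99.9% kill.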
# Staphylococcus aureus [6] = experiment: Bactericidal killing activity of vancomycin-resistant Staphylococcus aureus by time kill curve analysis; type: functional, organism-based; in short: as §2
# Staphylococcus aureus [7] = experiment: Bactericidal killing activity against Staphylococcus aureus Mu3 at 10 times MIC; type: functional; in short: as §2
# Staphylococcus aureus [8] = experiment: Bactericidal killing activity of vancomycin-intermediate Staphylococcus aureus by time kill curve analysis; type: functional, organism-based; in short: as §1
# Staphylococcus aureus [9] = experiment: Bactericidal killing activity against Staphylococcus aureus Mu3 at 0.5 times MIC; type: functional; in short: as §1
# Staphylococcus aureus [10] = experiment: Bactericidal killing activity of heterogenous vancomycin-intermediate Staphylococcus aureus at 10 times MIC by time kill curve analysis; type: functional; in short: as §1
# Staphylococcus aureus [11] = experiment: Bactericidal killing activity against 6 log10 CFU/ml Staphylococcus aureus Mu50 at 4 times MIC by time-kill curve analysis; type: functional; in short: as §1
# Staphylococcus aureus [12] = experiment: Bactericidal killing activity against Staphylococcus aureus Mu50 at MIC; type: functional; in short: as §2
# Staphylococcus aureus [13] = experiment: Post antibiotic effect on Staphylococcus aureus Mu50 after 0.5 hrs; type: functional, organism-based
# In short: (§3)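 Exposure for 0.5 h at 1×, 2× and 4× MIC, then rapid drug removal by washing, dilution, filtration or inactivation. PAE = T − C: time for treated culture to rise 1 log₁₀ CFU/ml after removal, minus the same for an untreated control. Reported as average ± standard deviation.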
# Staphylococcus aureus [14] = experiment: Bactericidal killing activity against 8 to 9 log10 CFU/ml Staphylococcus aureus Mu3 at MIC by time-kill curve analysis; type: functional; in short: as §2
# Staphylococcus aureus [15] = experiment: Antibacterial activity against Staphylococcus aureus Mu3 assessed as bacterial density after 8 hrs by time-kill curve analysis; type: functional; in short: as §1
# Staphylococcus aureus [16] = experiment: Bactericidal killing activity against Staphylococcus aureus Mu3 at MIC; type: functional; in short: as §1
# Staphylococcus aureus [17] = experiment: Post antibiotic effect on vancomycin-resistant Staphylococcus aureus PA after 0.5 hrs; type: functional, organism-based
# In short: (§4)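 Cultures exposed for 0.5 h at 1×, 2× and 4× MIC, then drug removed by washing, dilution, filtration or inactivation. PAE = T − C, where each is the time for counts to rise 1 log10 above the count right after drug removal, for treated (T) and untreated control (C) cultures.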
# Staphylococcus aureus [18] = experiment: Bactericidal killing activity against Staphylococcus aureus Mu3 at 4 times MIC; type: functional; in short: as §1
# Staphylococcus aureus [19] = experiment: Antibacterial activity against Staphylococcus aureus Mu50 assessed as bacterial density after 24 hrs by time-kill curve analysis; type: functional; in short: as §2
# Staphylococcus aureus [20] = experiment: Bactericidal killing activity against 6 log10 CFU/ml Staphylococcus aureus Mu3 at MIC by time-kill curve analysis; type: functional; in short: as §1
# Staphylococcus aureus [21] = experiment: Bactericidal killing activity against 8 to 9 log10 CFU/ml Staphylococcus aureus Mu50 at 4 times MIC by time-kill curve analysis; type: functional; in short: as §1
# Staphylococcus aureus [22] = experiment: Bactericidal killing activity of vancomycin-intermediate Staphylococcus aureus at 10 times MIC by time kill curve analysis; type: functional; in short: as §1
# Staphylococcus aureus [23] = experiment: Post antibiotic effect on vancomycin-resistant Staphylococcus aureus MI after 0.5 hrs; type: functional, organism-based; in short: as §4
# Staphylococcus aureus [24] = experiment: Post antibiotic effect on Staphylococcus aureus Mu3 after 0.5 hrs; type: functional, organism-based; in short: as §3
# Staphylococcus aureus [25] = experiment: Bactericidal killing activity against Staphylococcus aureus Mu50 at 4 times MIC; type: functional; in short: as §2
smiles,measurement,setting,value
C[C@H](CCCO)[C@H]1CC[C@H]2[C@@H]3[C@H](OCCCN)CC4C[C@H](OCCCN)CC[C@]4(C)[C@H]3C[C@H](OCCCN)[C@]12C.Cl (stereo partly drawn),MBC50,Staphylococcus aureus [1],8 µg/mL
same,MBC90,Staphylococcus aureus [1],8 µg/mL
same,MIC50,Staphylococcus aureus [2],4 µg/mL
same,MIC90,Staphylococcus aureus [2],8 µg/mL
CCCCCCCCNCCC[C@@H](C)[C@H]1CC[C@H]2[C@@H]3[C@H](OCCCN)CC4C[C@H](OCCCN)CC[C@]4(C)[C@H]3C[C@H](OCCCN)[C@]12C.Cl.Cl.Cl.Cl (stereo partly drawn),log10CFU/ml,Staphylococcus aureus [3],-3.75
same,Activity,Staphylococcus aureus [4],Dose-dependent effect
same,log10CFU/ml,Staphylococcus aureus [5],-3.4
same,Activity,Staphylococcus aureus [6],Dose-dependent effect
same,T99.9%,Staphylococcus aureus [7],1 h
same,Activity,Staphylococcus aureus [8],Dose-dependent effect
same,T99.9%,Staphylococcus aureus [9],24 h
same,T99.9%,Staphylococcus aureus [10],1 h
same,T99.9%,Staphylococcus aureus [11],4 h
same,T99.9%,Staphylococcus aureus [12],8 h
same,Post anitbiotic effect,Staphylococcus aureus [13],Dose-dependent effect
same,T99.9%,Staphylococcus aureus [14],>=24 hr
same,log10CFU/ml,Staphylococcus aureus [15],-3.4
same,T99.9%,Staphylococcus aureus [16],8 h
same,Post anitbiotic effect,Staphylococcus aureus [17],Dose-dependent effect
same,T99.9%,Staphylococcus aureus [18],4 h
same,log10CFU/ml,Staphylococcus aureus [19],-3.75
same,T99.9%,Staphylococcus aureus [20],8 h
same,T99.9%,Staphylococcus aureus [21],>=24 hr
same,MBC50,Staphylococcus aureus [1],1 µg/mL
same,MBC90,Staphylococcus aureus [1],1 µg/mL
same,T99.9%,Staphylococcus aureus [22],1 h
same,Post anitbiotic effect,Staphylococcus aureus [23],Dose-dependent effect
same,MIC50,Staphylococcus aureus [2],1 µg/mL
same,MIC90,Staphylococcus aureus [2],1 µg/mL
same,Post anitbiotic effect,Staphylococcus aureus [24],Dose-dependent effect
same,T99.9%,Staphylococcus aureus [25],4 h
CCCCCCCCCC(=O)N[C@@H](Cc1c[nH]c2ccccc12)C(=O)N[C@H](CC(N)=O)C(=O)N[C@@H](CC(=O)O)C(=O)N[C@@H]1C(=O)NCC(=O)N[C@@H](CCCN)C(=O)N[C@@H](CC(=O)O)C(=O)N[C@H](C)C(=O)N[C@@H](CC(=O)O)C(=O)NCC(=O)N[C@H](CO)C(=O)N[C@@H]([C@H](C)CC(=O)O)C(=O)N[C@@H](CC(=O)c2ccccc2N)C(=O)O[C@@H]1C,MBC50,Staphylococcus aureus [1],0.5 µg/mL
same,MBC90,Staphylococcus aureus [1],1 µg/mL
same,MIC50,Staphylococcus aureus [2],0.5 µg/mL
same,MIC90,Staphylococcus aureus [2],1 µg/mL
CN[C@H](CC(C)C)C(=O)N[C@H]1C(=O)N[C@@H](CC(N)=O)C(=O)N[C@H]2C(=O)N[C@H]3C(=O)N[C@H](C(=O)N[C@H](C(=O)O)c4cc(O)cc(O)c4-c4cc3ccc4O)[C@H](O)c3ccc(c(Cl)c3)Oc3cc2cc(c3O[C@@H]2O[C@H](CO)[C@@H](O)[C@H](O)[C@H]2O[C@H]2C[C@](C)(N)[C@H](O)[C@H](C)O2)Oc2ccc(cc2Cl)[C@H]1O [VANCOMYCIN],MBC50,Staphylococcus aureus [1],8 µg/mL
same,MBC90,Staphylococcus aureus [1],8 µg/mL
same,MIC50,Staphylococcus aureus [2],4 µg/mL
same,MIC90,Staphylococcus aureus [2],8 µg/mL
CC(=O)NC[C@H]1CN(c2ccc(N3CCOCC3)c(F)c2)C(=O)O1 [LINEZOLID],MBC50,Staphylococcus aureus [1],8 µg/mL
same,MBC90,Staphylococcus aureus [1],64 µg/mL
same,MIC50,Staphylococcus aureus [2],1 µg/mL
same,MIC90,Staphylococcus aureus [2],2 µg/mL

# Source: ChEMBL document CHEMBL1145533, “Antimicrobial activities of ceragenins against clinical isolates of resistant Staphylococcus aureus” (2007)
